The test system of assay [1] is T47D. Briefly: Antiproliferative activity against human T47D cells under normoxic conditions at 1 uM after 48 hrs. The assay is classed as functional. The gist of the method: (§1)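 T47D proliferation/viability measured by Neutral Red; % inhibition = [1 − OD540(treated)/OD540(control)] × 100. Hypoxic exposure was 1% O2 for 16 or 48 h, with compounds at up to 10 μM. Normoxic incubation was 48 h. Compounds were dissolved as 4 mM DMSO stocks.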

Assay [2] concerns T47D. Briefly: Antiproliferative activity against human T47D cells under normoxic conditions at 10 uM after 48 hrs. The assay is classed as functional. The method in brief: as §1
The nature of assay [3]: Inhibition of HIF1 activation in T47D cells by reporter gene assay. It is filed as cell-based. The following applies: Homo sapiens. The gist of the method:
(§2)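 Transfected T47D luciferase reporter for HIF-1. HIF-1 was induced either by hypoxia (1% O2) or by 1,10-phenanthroline (10 μM) during compound treatment. Luciferase activity was read out and concentration-response was tested at 1, 3 and 10 μM. Compounds came from 4 mM DMSO stocks. Emetine at 1 μM was the positive control.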

Assay [4] deals with T47D. In words: Inhibition of HIF1 activation in T47D cells at 10 uM by reporter gene assay. The assay is classed as cell-based. The following applies: Homo sapiens. The method in brief: as §2
Background: A reporter such as luciferase makes a cellular process visible.

Assay [5] deals with T47D. Briefly: Antiproliferative activity against human T47D cells under hypoxic conditions upto 10 uM after 16 to 48 hrs by neutral red assay. The assay is classed as functional. The gist of the method: as §1
The nature of assay [6]: Inhibition of 1,10-phenanthroline-induced HIF1 activation in T47D cells by reporter gene assay. The assay is classed as cell-based. The note with it: Homo sapiens. The method in brief:
as §2

Assay [7] concerns T47D. In words: Inhibition of hypoxia-induced VEGF protein level in T47D cells at 10 uM by ELISA. It is filed as functional, Homo sapiens. Set-up: scale not given: the % may be the effect or the level left. The method in brief: (§3)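 Exponentially grown T47D cells were exposed to compound for 16 h under hypoxia (1% O2) or 1,10-phenanthroline (10 μM). Secreted VEGF in conditioned media was measured by ELISA. Cells were lysed and lysate protein was measured by Micro BCA; VEGF was normalized to lysate protein. Triplicate wells, mean ± SD.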
A general note: ELISA stands for enzyme-linked immunosorbent assay.

Assay [8] deals with T47D. In words: Inhibition of hypoxia-induced VEGF protein level in T47D cells at 3 uM by ELISA. It is filed as functional, cell-based. The note with it: Homo sapiens. The gist of the method:
as §3

In assay [9] the test system is T47D. Briefly: Inhibition of 1,10-phenanthroline-induced VEGF protein level in T47D cells at 10 uM by ELISA. The assay is classed as functional, Homo sapiens. Also on record: scale not given: the % may be the effect or the level left. The method in brief:
as §3

Assay [10] has as its system T47D. Briefly: Antiproliferative activity against human T47D cells under normoxic conditions after 48 hrs. It is filed as functional, cell-based. The method in brief: as §1
The subject of assay [11] is T47D. Briefly: Inhibition of 1,10-phenanthroline-induced HIF1 activation in T47D cells at 10 uM by reporter gene assay. The assay is classed as cell-based. Also on record: scale not given: the % may be the effect or the level left. The following applies: Homo sapiens. The gist of the method:
as §2

Drawing on ChEMBL document CHEMBL1141333, “Molecular-targeted antitumor agents. 15. Neolamellarins from the marine sponge Dendrilla nigra inhibit hypoxia-inducible factor-1 activation and secreted vascular endothelial growth factor production in breast tumor cells” (J Nat Prod, 2007), this text covers Activity, IC50 and inhibition for four compounds.

Active and inactive are the calls of the source. The calls are words filed in the database; no cut-off is given here.

As usually defined, the IC50 is the concentration that inhibits the measured activity by half. The inhibition is the relative decrease from the control value, in per cent. In the case of `O=C(C(O)c1ccc(O)cc1)n1cc(-c2ccc(O)cc2)c(-c2ccc(O)cc2)c1` (racemic) [7-(R/S)-HYDROXYLAMELLARIN A], the Activity is recorded as -8% in the assay with T47D [1]; 34% in the assay with T47D [2]; <20% with T47D [5]; 87% in the assay on T47D [7]; 33% with T47D [9]. In addition, the 50% inhibitory concentration (IC50) in assay [3] amounted to 1900 nM; in assay [6], 3700 nM. In the assay with T47D [4], this compound displayed an inhibition of 98%. Further, the result in the assay on T47D [8] was inactive.
Consider `O=C(Cc1ccc(O)cc1)N1C(=O)C(c2ccc(O)cc2)=C(c2ccc(O)cc2)C1O` (stereo unspecified) [5-HYDROXYNEOLAMELLARIN B], for which the result with T47D [10] was inactive. The inhibition in the assay on T47D [4] came to 22%. The Activity is <20% with T47D [5] and 33% with T47D [11].
As for `O=C(Cc1ccc(O)cc1)n1cc(-c2ccc(O)cc2)c(-c2ccc(O)cc2)c1` [NEOLAMELLARIN A], the outcome with T47D [10] was inactive. The inhibition with T47D [4] was determined as 26%. Moreover, the results for the Activity in the assay on T47D [5] and with T47D [11] were <20% and 58%, respectively.
Consider `O=C(Cc1ccc(O)cc1)N1CC(c2ccc(O)cc2)=C(c2ccc(O)cc2)C1=O` [NEOLAMELLARIN B], for which, in the assay on T47D [10], the result was inactive. In the assay on T47D [4], this compound registered an inhibition of 23%. Also, the Activity with T47D [5] is <20%; with T47D [11] it was 42%.
